From ChEMBL document CHEMBL1124186, “Synthesis and evaluation of tylosin-related macrolides modified at the aldehyde function: a new series of orally effective antibiotics” (1988)
Values after ≈ are worked out from the molar mass of the structure shown.

Columns and labels:
[1] = test system: Bacteroides fragilis; assay: In vitro antimicrobial activity against anaerobic bacteria bacteroides fragilis 111; assay type: functional
[2] = test system: Bacteroides fragilis; assay: In vitro antimicrobial activity against anaerobic bacteria bacteroides fragilis 1877; assay type: functional
[3] = test system: Bacteroides fragilis; assay: In vitro antimicrobial activity against anaerobic bacteria bacteroides fragilis 1936B,; assay type: functional
[4] = test system: Eikenella corrodens; assay: In vitro antimicrobial activity against anaerobic bacteria bacteroides corrodens 1874; assay type: functional
[5] = test system: Phocaeicola vulgatus; assay: In vitro antimicrobial activity against anaerobic bacteria bacteroides vulgatus 1211; assay type: functional
[6] = test system: Prevotella melaninogenica; assay: In vitro antimicrobial activity against anaerobic bacteria bacteroides melaninogenicus 1856,; assay type: functional
[7] = test system: Bacteroides thetaiotaomicron; assay: In vitro antimicrobial activity against anaerobic bacteria bacteroides thetaiotaomicron 1438; assay type: functional
[8] = test system: Clostridioides difficile; assay: In vitro antimicrobial activity against anaerobic bacteria Clostridium difficile 2994; assay type: functional
[9] = test system: Clostridium perfringens; assay: In vitro antimicrobial activity against anaerobic bacteria clostridium perfringens 81,; assay type: functional
[10] = test system: Clostridium septicum; assay: In vitro antimicrobial activity against anaerobic bacteria clostridium septicum 1128; assay type: functional
[11] = test system: Chlamydia trachomatis; assay: In vitro antimicrobial activity against chlamydia trachomatis.; assay type: functional
[12] = test system: Fusobacterium; assay: In vitro antimicrobial activity against anaerobic bacteria fusobacterium symbiosum 1470; assay type: functional
[13] = test system: Haemophilus influenzae; assay: In vitro antimicrobial activity against aerobic bacteria Haemophilus influenzae 76; assay type: functional
[14] = test system: Haemophilus influenzae; assay: In vitro antimicrobial activity against aerobic bacteria Haemophilus influenzae MX366,; assay type: functional
[15] = test system: Haemophilus influenzae; assay: In vitro antimicrobial activity against Haemophilus influenzae.; assay type: functional
[16] = test system: Mus musculus; assay: Peripheral plasma levels in mice after oral administration of 50 mg/kg dose for 2 hr; assay type: functional, organism-based; design: dose 50 mg/kg
Summary of the method: (§1)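 Mice were given the compound orally and sampled for peripheral plasma at each time point. Plasma was assayed microbiologically against Micrococcus luteus seeded in Antibiotic Medium 1. Inhibition zone sizes were read, and concentrations were calculated from each compound's own standard curve. Each value is the mean of five mice per time point.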

[17] = test system: Mus musculus; assay: Peripheral plasma levels in mice after oral administration of 50 mg/kg dose for 4 hr; assay type: functional, organism-based; design: dose 50 mg/kg; summary of the method: as §1
[18] = test system: Mus musculus; assay: Peripheral plasma levels in mice after oral administration of 100 mg/kg dose for 4 hr; assay type: functional, organism-based; design: dose 100 mg/kg; summary of the method: as §1
[19] = test system: Mus musculus; assay: Peripheral plasma levels in mice after oral administration of 50 mg/kg dose for 0.25 hr; assay type: functional, organism-based; design: dose 50 mg/kg; summary of the method: as §1
[20] = test system: Mus musculus; assay: Peripheral plasma levels in mice after oral administration of 100 mg/kg dose for 0.25 hr; assay type: functional, organism-based; design: dose 100 mg/kg; summary of the method: as §1
[21] = test system: Mus musculus; assay: Peripheral plasma levels in mice after oral administration of 100 mg/kg dose for 0.5 hr; assay type: functional, organism-based; design: dose 100 mg/kg; summary of the method: as §1
[22] = test system: Mus musculus; assay: Peripheral plasma levels in mice after oral administration of 100 mg/kg dose for 1 hr; assay type: functional, organism-based; design: dose 100 mg/kg; summary of the method: as §1
[23] = test system: Mus musculus; assay: Peripheral plasma levels in mice after oral administration of 100 mg/kg dose for 2 hr; assay type: functional, organism-based; design: dose 100 mg/kg; summary of the method: as §1
[24] = test system: Mus musculus; assay: Peripheral plasma levels in mice after oral administration of 50 mg/kg dose for 1 hr; assay type: functional, organism-based; design: dose 50 mg/kg; summary of the method: as §1
[25] = In vitro antimicrobial activity against anaerobic bacteria peptostreptococcus intermedius 1264; assay type: functional
[26] = test system: Peptoniphilus asaccharolyticus; assay: In vitro antimicrobial activity against anaerobic bacteria peptococcus asaccharolyticus 1302; assay type: functional
[27] = test system: Anaerococcus prevotii; assay: In vitro antimicrobial activity against anaerobic bacteria peptococcus prevoti 1281; assay type: functional
[28] = test system: Cutibacterium acnes; assay: In vitro antimicrobial activity against anaerobic bacteria propionibacterium acnes 79; assay type: functional
[29] = test system: Rattus norvegicus; assay: Peripheral plasma levels in rats after oral administration of 100 mg/kg dose for 0.25 hr; assay type: functional, organism-based; design: dose 100 mg/kg
Summary of the method: (§2)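 Rats received 100 mg/kg orally and were sampled for peripheral plasma. Concentrations were measured by Micrococcus luteus agar-diffusion microbiological assay in Antibiotic Medium 1, with zone sizes converted using the standard curve for the appropriate compound. Each value is the average of three rats per time point.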

[30] = test system: Rattus norvegicus; assay: Peripheral plasma levels in rats after oral administration of 100 mg/kg dose for 0.5 hr; assay type: functional, organism-based; design: dose 100 mg/kg; summary of the method: as §2
[31] = test system: Rattus norvegicus; assay: Peripheral plasma levels in rats after oral administration of 100 mg/kg dose for 1 hr; assay type: functional, organism-based; design: dose 100 mg/kg; summary of the method: as §2
[32] = test system: Rattus norvegicus; assay: Peripheral plasma levels in rats after oral administration of 100 mg/kg dose for 2 hr; assay type: functional, organism-based; design: dose 100 mg/kg; summary of the method: as §2
[33] = test system: Rattus norvegicus; assay: Peripheral plasma levels in rats after oral administration of 100 mg/kg dose for 4 hr; assay type: functional, organism-based; design: dose 100 mg/kg; summary of the method: as §2
[34] = test system: Streptococcus; assay: In vitro antimicrobial activity against aerobic bacteria Streptococcus B 14; assay type: functional
[35] = test system: Streptococcus; assay: In vitro antimicrobial activity against aerobic bacteria Streptococcus B 8; assay type: functional
[36] = test system: Streptococcus; assay: In vitro antimicrobial activity against aerobic bacteria Streptococcus C 24; assay type: functional
[37] = test system: Streptococcus; assay: In vitro antimicrobial activity against aerobic bacteria Streptococcus D 8043; assay type: functional
[38] = test system: Streptococcus; assay: In vitro antimicrobial activity against aerobic bacteria Streptococcus D 9960; assay type: functional
[39] = test system: Streptococcus; assay: In vitro antimicrobial activity against aerobic bacteria Streptococcus G Kruder; assay type: functional; conditions: Streptococcus; read-out: MIC
[40] = test system: Staphylococcus epidermidis; assay: In vitro antimicrobial activity against aerobic bacteria Streptococcus epi 270; assay type: functional
[41] = test system: Streptococcus pneumoniae; assay: In vivo effective dose against experimental infections in mice Strep. pneumoniae park when administered sc; assay type: functional
[42] = test system: Staphylococcus aureus; assay: In vitro antimicrobial activity against Staphylococcus aureus X1; assay type: functional
[43] = test system: Staphylococcus aureus; assay: In vitro antimicrobial activity against aerobic bacteria Staphylococcus aureus 513E; assay type: functional
[44] = test system: Staphylococcus aureus; assay: In vitro antimicrobial activity against aerobic bacteria Staphylococcus aureus V140,; assay type: functional
[45] = test system: Staphylococcus aureus; assay: In vitro antimicrobial activity against aerobic bacteria Staphylococcus aureus V41; assay type: functional
[46] = test system: Staphylococcus aureus; assay: In vitro antimicrobial activity against aerobic bacteria Staphylococcus aureus X400; assay type: functional
[47] = test system: Streptococcus pneumoniae; assay: In vitro antimicrobial activity against aerobic bacteria Streptococcus pneumoniae B1-438; assay type: functional, streptococcus pneum
[48] = test system: Streptococcus pneumoniae; assay: In vivo effective dose against experimental infections in mice Strep. pneumoniae park when administered orally; assay type: functional; conditions: po
[49] = test system: Streptococcus pyogenes; assay: In vivo effective dose against experimental infections in rodent caused by Streptococcus pyogenes C203 when administered sc; assay type: functional
[50] = test system: Streptococcus sanguinis; assay: In vitro antimicrobial activity against aerobic bacteria Streptococcus sanguis MX132; assay type: functional
[51] = test system: Streptococcus pneumoniae; assay: In vitro antimicrobial activity against Streptococcus pneumoniae; assay type: functional
[52] = test system: Staphylococcus epidermidis; assay: In vitro antimicrobial activity against Staphylococcus epidermidis EPI1; assay type: functional
[53] = test system: Staphylococcus epidermidis; assay: In vitro antimicrobial activity against aerobic bacteria Streptococcus epi 222; assay type: functional
[54] = test system: Staphylococcus aureus; assay: In vivo effective dose against experimental infections in mice Staphylococcus aureus X1 when administered orally; assay type: functional; conditions: po
[55] = test system: Staphylococcus aureus; assay: In vivo effective dose against experimental infections in mice Staphylococcus aureus X1 when administered sc; assay type: functional
[56] = test system: Enterococcus faecium; assay: In vitro antimicrobial activity against Streptococcus faecium X66; assay type: functional, streptococcus fae-cium
[57] = test system: Streptococcus pyogenes; assay: In vitro antimicrobial activity against Streptococcus pyogenes C203; assay type: functional
[58] = test system: Streptococcus viridans; assay: In vitro antimicrobial activity against aerobic bacteria Streptococcus viridans 9943; assay type: functional
[59] = test system: Streptococcus; assay: In vitro antimicrobial activity against aerobic bacteria Streptococcus B 5; assay type: functional
[60] = test system: Staphylococcus aureus; assay: In vitro antimicrobial activity against aerobic bacteria Staphylococcus aureus V135; assay type: functional
[61] = test system: Prevotella melaninogenica; assay: In vitro antimicrobial activity against anaerobic bacteria bacteroides melaninogenicus 2736; assay type: functional
[62] = test system: Fusobacterium necrophorum; assay: In vitro antimicrobial activity against anaerobic bacteria usobacterium necrophorum 6054A; assay type: functional
[63] = test system: Mus musculus; assay: Peripheral plasma levels in mice after oral administration of 50 mg/kg dose for 0.5 hr; assay type: functional, organism-based; design: dose 50 mg/kg; summary of the method: as §1
[64] = test system: Collinsella aerofaciens; assay: In vitro antimicrobial activity against anaerobic bacteria eubacterium aerofaciens 1235; assay type: functional
[65] = test system: Streptococcus; assay: In vitro antimicrobial activity against aerobic bacteria Streptococcus D 2041; assay type: functional
[66] = test system: Peptostreptococcus anaerobius; assay: In vitro antimicrobial activity against anaerobic bacteria eubacterium peptostreptococcus anaerobius 1428,; assay type: functional
[67] = test system: Streptococcus pyogenes; assay: In vivo effective dose against experimental infections in rodent caused by Streptococcus pyogenes C203 when administered orally; assay type: functional; conditions: po

CC[C@H]1C[C@@H](C)C(=O)/C=C/C(C)=C/[C@H](CO[C@@H]2O[C@H](C)[C@@H](O)[C@@H](OC)[C@H]2OC)[C@@H](CC)OC(=O)C[C@@H](O)[C@H](C)[C@H]1O[C@@H]1O[C@H](C)[C@@H](O)[C@H](N(C)C)[C@H]1O
MIC [1]: 4 µg/mL (≈ 5.28 µM) | MIC [2]: 4 µg/mL (≈ 5.28 µM) | MIC [3]: 4 µg/mL (≈ 5.28 µM) | MIC [4]: 4 µg/mL (≈ 5.28 µM) | MIC [5]: 2 µg/mL (≈ 2.64 µM) | MIC [6]: 1 µg/mL (≈ 1.32 µM) | MIC [7]: 4 µg/mL (≈ 5.28 µM) | MIC [8]: < 0.5 µg/mL | MIC [9]: 2 µg/mL (≈ 2.64 µM) | MIC [10]: < 0.5 µg/mL | MIC [11]: 0.5 µg/mL (≈ 0.66 µM) | MIC [12]: 2 µg/mL (≈ 2.64 µM) | MIC [13]: 16 µg/mL (≈ 21.1 µM) | MIC [14]: 16 µg/mL (≈ 21.1 µM) | MIC [15]: 16 µg/mL (≈ 21.1 µM) | Concentration [16]: 2.2 µg/mL | Concentration [17]: 0.9 µg/mL | Concentration [18]: 0.8 µg/mL | Concentration [19]: 0.9 µg/mL | Concentration [20]: 2.6 µg/mL | Concentration [21]: 4.5 µg/mL | Concentration [22]: 3.4 µg/mL | Concentration [23]: 2.3 µg/mL | Concentration [24]: 2 µg/mL | MIC [25]: 4 µg/mL (≈ 5.28 µM) | MIC [26]: 2 µg/mL (≈ 2.64 µM) | MIC [27]: 2 µg/mL (≈ 2.64 µM) | MIC [28]: 8 µg/mL (≈ 10.6 µM) | Concentration [29]: 4.6 µg/mL | Concentration [30]: 7.4 µg/mL | Concentration [31]: 7.2 µg/mL | Concentration [32]: 8.7 µg/mL | Concentration [33]: 5.1 µg/mL | MIC [34]: 16 µg/mL (≈ 21.1 µM) | MIC [35]: 8 µg/mL (≈ 10.6 µM) | MIC [36]: 0.5 µg/mL (≈ 0.66 µM) | MIC [37]: 8 µg/mL (≈ 10.6 µM) | MIC [38]: 16 µg/mL (≈ 21.1 µM) | MIC [39]: 64 µg/mL (≈ 84.4 µM) | MIC [40]: > 128 µg/mL | ED50 [41]: > 20 mg/kg | MIC [42]: 0.25 µg/mL (≈ 0.33 µM) | MIC [43]: 0.25 µg/mL (≈ 0.33 µM) | MIC [44]: 0.5 µg/mL (≈ 0.66 µM) | MIC [45]: 0.25 µg/mL (≈ 0.33 µM) | MIC [46]: 0.5 µg/mL (≈ 0.66 µM) | MIC [47]: > 128 µg/mL | ED50 [48]: > 50 mg/kg | ED50 [49]: 4.3 mg/kg | MIC [50]: 2 µg/mL (≈ 2.64 µM) | MIC [51]: 2 µg/mL (≈ 2.64 µM) | MIC [52]: 0.25 µg/mL (≈ 0.33 µM) | MIC [53]: 0.12 µg/mL (≈ 0.158 µM) | ED50 [54]: 10 mg/kg | ED50 [55]: 2.2 mg/kg | MIC [56]: 16 µg/mL (≈ 21.1 µM) | MIC [57]: 0.5 µg/mL (≈ 0.66 µM) | MIC [58]: > 128 µg/mL | MIC [59]: 8 µg/mL (≈ 10.6 µM) | MIC [60]: 0.25 µg/mL (≈ 0.33 µM) | MIC [61]: 4 µg/mL (≈ 5.28 µM) | MIC [62]: 8 µg/mL (≈ 10.6 µM) | Concentration [63]: 0.5 µg/mL | MIC [64]: 2 µg/mL (≈ 2.64 µM) | MIC [65]: 8 µg/mL (≈ 10.6 µM) | MIC [66]: < 0.5 µg/mL | ED50 [67]: 7 mg/kg
